From ChEMBL document CHEMBL1121973, “Synthesis and comparison of some cardiovascular properties of the stereoisomers of labetalol” (1982)
Calls of active or inactive are those of the source. No cut-off for these calls is given here.

Legend:
Rattus norvegicus [1] = species on record: Rattus norvegicus; test: Potency (vasodilation) relative to labetolol; assay type: functional
Rattus norvegicus [2] = test: Change in Heart rate(beats/min) was determined after 2 hr of (10 mg/kg p.o.) administration in conscious, spontaneously hypertensive rats; assay type: functional
Procedure, shortened: (§1)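 Conscious spontaneously hypertensive rats (n = 4 per group) were dosed orally at 10 mg/kg as HCl salts, with placebo as a control group. Blood pressure was measured directly, and heart rate was also recorded. Changes from pre-dose values were read at 1, 2, 3 and 4 h and reported as means ± SEM. Analysis used ANOVA with Duncan's multiple range statistic.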

[3] = Ratio of Relative potency of beta1/alpha bock values; assay type: functional
Rattus norvegicus [4] = test: Change in blood-pressure was determined after 1 hr administration of(10 mg/kg/po) in conscious, spontaneously hypertensive rats(SHR); assay type: functional; procedure, shortened: as §1
Rattus norvegicus [5] = test: Change in blood-pressure was determined after 2 hr administration of(10 mg/kg/po) in conscious, spontaneously hypertensive rats(SHR); assay type: functional; procedure, shortened: as §1
Rattus norvegicus [6] = test: Decrease in blood pressure(mm/Hg) was determined after administration of (10 mg/kg/po); 30-32/>4; assay type: functional
Rattus norvegicus [7] = test: Change in Heart rate(beats/min) was determined after 4 hr of (10 mg/kg p.o.) administration in conscious, spontaneously hypertensive rats; assay type: functional; procedure, shortened: as §1
[8] = molecular target: T1, Adrenergic receptor alpha (Rattus norvegicus) (UniProt P15823+P23944+P43140+P22086+P19328+P22909)
[9] = molecular target: Beta-1 adrenergic receptor (Rattus norvegicus) (UniProt P18090); test: Potency to block Beta-1 adrenergic receptor relative to labetolol
Chain of Beta-1 adrenergic receptor (Rattus norvegicus) (P18090 whole entry, looked up): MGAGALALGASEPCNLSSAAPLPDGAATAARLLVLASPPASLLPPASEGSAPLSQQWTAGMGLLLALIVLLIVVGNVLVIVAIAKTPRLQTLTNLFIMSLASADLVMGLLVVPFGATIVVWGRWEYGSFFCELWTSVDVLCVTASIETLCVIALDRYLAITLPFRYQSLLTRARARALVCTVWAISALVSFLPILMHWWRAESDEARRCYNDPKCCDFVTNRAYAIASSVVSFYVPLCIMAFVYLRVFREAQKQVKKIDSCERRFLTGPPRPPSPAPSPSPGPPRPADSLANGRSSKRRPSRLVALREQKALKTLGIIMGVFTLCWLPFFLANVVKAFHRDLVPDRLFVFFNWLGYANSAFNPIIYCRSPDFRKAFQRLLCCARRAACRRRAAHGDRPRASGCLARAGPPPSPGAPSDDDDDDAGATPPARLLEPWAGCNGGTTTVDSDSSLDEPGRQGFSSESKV
Procedure, shortened: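 Rats, iv dosing as HCl salts in three cumulative doses. Antagonism of the tachycardic response to (±)-isoproterenol (0.1 mg/kg iv) was measured. ID50 is the dose giving 50% inhibition of that response (mean ± SEM), with 3-8 animals per compound. Statistics used analysis of variance with Duncan's multiple range test.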

Rattus norvegicus [10] = test: Antihypertensive activity was determined before dosing in conscious, spontaneously hypertensive rats(SHR); assay type: functional
Procedure, shortened: (§2)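 Blood pressure (mmHg) and heart rate (beats/min) were measured directly in conscious spontaneously hypertensive rats before oral dosing. Groups had n = 4, and values are means ± SEM.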

Rattus norvegicus [11] = test: Change in blood-pressure was determined after 4 hr administration of(10 mg/kg/po) in conscious, spontaneously hypertensive rats(SHR); assay type: functional; procedure, shortened: as §1
Rattus norvegicus [12] = test: Change in Heart rate(beats/min) was determined after 3h of (10 mg/kg p.o.) administration in conscious, spontaneously hypertensive rats; assay type: functional; procedure, shortened: as §1
Rattus norvegicus [13] = test: Change in blood-pressure was determined after 3h administration of(10 mg/kg/po) in conscious, spontaneously hypertensive rats(SHR); assay type: functional; procedure, shortened: as §1
Rattus norvegicus [14] = test: Change in Heart rate(beats/min) was determined after 1 hr of (10 mg/kg p.o.) administration in conscious, spontaneously hypertensive rats; assay type: functional; procedure, shortened: as §1
[15] = molecular target: Beta-1 adrenergic receptor (Rattus norvegicus) (UniProt P18090); test: Antagonistic activity was determined for 50% inhibition of tachycardia response in anesthetized, normotensive rat at a dose range of 0.03-0.3 mg/kg(iv); assay type: functional, organism-based
Procedure, shortened: (§3)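 Anesthetized normotensive rats received the test agent iv as HCl salts in three cumulative doses. The tachycardic response to (±)-isoproterenol (0.1 mg/kg iv) was measured. ID50 is the iv dose giving 50% inhibition of that response, reported as mean ± SEM. Analysis used analysis of variance with Duncan's multiple range statistic.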

Rattus norvegicus [16] = test: Antihypertensive activity was determined by Heart rate(beats/min) measurement before dosing in conscious, spontaneously hypertensive rats; assay type: functional; procedure, shortened: as §2
[17] = molecular target: T1, Adrenergic receptor alpha (Rattus norvegicus); remark: listed apart in the source
Rattus norvegicus [18] = test: Antihypertensive activity was determined before dosing in conscious, spontaneously hypertensive rats(SHR); 12/~1; assay type: functional
Rattus norvegicus [19] = test: Change in blood-pressure was determined after 4 hr administration of (10 mg/kg/po) in conscious, spontaneously hypertensive rats(SHR); assay type: functional; procedure, shortened: as §1
Rattus norvegicus [20] = test: Change in blood-pressure was determined after 3h administration of (10 mg/kg/po) in conscious, spontaneously hypertensive rats(SHR); assay type: functional; procedure, shortened: as §1
Rattus norvegicus [21] = test: Change in blood-pressure was determined after 1 hr administration of (10 mg/kg/po) in conscious, spontaneously hypertensive rats(SHR); assay type: functional; procedure, shortened: as §1
Rattus norvegicus [22] = test: Change in blood-pressure was determined after 2 hr administration of (10 mg/kg/po) in conscious, spontaneously hypertensive rats(SHR); assay type: functional; procedure, shortened: as §1
[23] = system: Adrenergic receptor alpha (Rattus norvegicus); test: Relative alpha-adrenergic blocking potency was determined after administration of intravenously
[24] = molecular target: Beta-1 adrenergic receptor (Rattus norvegicus) (UniProt P18090); test: Antagonistic activity was determined for 50% inhibition of tachycardia response in anesthetized, normotensive rat at a dose range of 0.3-3 mg/kg(iv); assay type: functional, organism-based; procedure, shortened: as §3
Rattus norvegicus [25] = test: Decrease in blood pressure(mm/Hg) was determined after administration of (10 mg/kg/po); assay type: functional
Procedure, shortened: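 Conscious spontaneously hypertensive rats, n = 4 per group, placebo control. Single oral dose of 10 mg/kg as HCl salt. Blood pressure and heart rate were measured directly before dosing and at 1, 2, 3 and 4 h after. Change from predose is given as mean ± SEM. Statistics used analysis of variance with Duncan's multiple range test.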

[26] = molecular target: Beta-1 adrenergic receptor (Rattus norvegicus) (UniProt P18090); test: Antagonistic activity was determined for 50% inhibition of tachycardia response in anesthetized, normotensive rat at a dose range of 0.3-3 mg/kg(iv); Inactive; assay type: functional, organism-based; procedure, shortened: as §3
[27] = molecular target: T1, Adrenergic receptor alpha (Rattus norvegicus); remark: listed apart in the source
[28] = molecular target: Beta-1 adrenergic receptor (Rattus norvegicus) (UniProt P18090); test: Antagonistic activity was determined for 50% inhibition of tachycardia response in anesthetized, normotensive rat at a dose range of 0.1-1(iv); assay type: functional, organism-based; procedure, shortened: as §3
[29] = Ratio of Relative potency of beta1/alpha bock values; 26-39

Row | Relative potency [9] | ID50 [17] [mg/kg] | ID50 [24] [mg/kg] | Compound | Relative potency (Rattus norvegicus [1]) | Heart rate (Rattus norvegicus [2]) [beats min-1] | Decrease in blood pressure (Rattus norvegicus [6]) | Heart rate (Rattus norvegicus [7]) [beats min-1] | BP (Rattus norvegicus [10]) [mmHg] | Heart rate (Rattus norvegicus [12]) [beats min-1] | Heart rate (Rattus norvegicus [14]) [beats min-1] | Heart rate (Rattus norvegicus [16]) [beats min-1] | Change in BP (Rattus norvegicus [19]) [mmHg] | Change in BP (Rattus norvegicus [20]) [mmHg] | Change in BP (Rattus norvegicus [21]) [mmHg] | Change in BP (Rattus norvegicus [22]) [mmHg] | Decrease in blood pressure (Rattus norvegicus [25]) | also measured
1 | 3.5 |  |  | C[C@H](CCc1ccccc1)NC[C@H](O)c1ccc(O)c(C(N)=O)c1.Cl [DILEVALOL HYDROCHLORIDE] | 7 | -41 | >30 | -45 | 160 | -55 | -47 | 378 |  |  |  |  |  | Ratio [3]: > 500; Change in BP (Rattus norvegicus [4]): -26 mmHg; Change in BP (Rattus norvegicus [5]): -26 mmHg; ID50 [8]: 35 mg/kg; Change in BP (Rattus norvegicus [11]): -27 mmHg; Change in BP (Rattus norvegicus [13]): -29 mmHg; ID50 [15]: 0.07 mg/kg
2 |  | 1.3 | 5 | C[C@H](CCc1ccccc1)NC[C@@H](O)c1ccc(O)c(C(N)=O)c1.Cl |  | -16 |  | -39 | 158 | -34 | -9 | 359 | -3 | -4 | -12 | -5 |  | Decreace in BP (Rattus norvegicus [18]): 12 mmHg; Relative potency [23]: 5.1
3 | 0 | 4.8 |  | C[C@@H](CCc1ccccc1)NC[C@@H](O)c1ccc(O)c(C(N)=O)c1.Cl |  | 1 |  | -7 | 159 | -4 | 8 | 356 | 8 | 11 | 4 | 10 | 0 | ID50 [26]: inactive
4 | < 0.06 |  | 4.1 | C[C@@H](CCc1ccccc1)NC[C@H](O)c1ccc(O)c(C(N)=O)c1.Cl |  | 5 |  | 6 | 164 | -8 | 7 | 362 | 8 | 6 | -5 | -2 | 0 | ID50 [27]: inactive
5 | 1 | 7.1 |  | CC(CCc1ccccc1)NCC(O)c1ccc(O)c(C(N)=O)c1 (centres undefined) [LABETALOL] | 1 | -18 | >30 | -23 | 160 | -27 | -13 | 362 | -20 | -20 | -29 | -22 |  | ID50 [28]: 0.25 mg/kg; Ratio [29]: 26
